Data as given in ChEMBL document CHEMBL1123819, “Synthesis and antifungal activity of a series of novel 1,2-disubstituted propenones” (1987).
Values after ≈ are worked out from the molar mass of the structure shown.

Columns and labels:
Assay type in all cases: functional
[1] = system: Aspergillus fumigatus; assay: Antifungal activity against Aspergillus fumigatus was determined in vitro
Procedure, shortened: (§1)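 Broth microdilution in Sabouraud's glucose broth; MIC read as the fungistatic end point. Final inocula were 1 × 10^5 cells/mL for the yeast and 1 × 10^5 conidia/mL for the mould and the dermatophyte.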

[2] = system: Candida albicans; assay: (§2) Antifungal activity against Candida albicans was determined in vitro; procedure, shortened: as §1
[3] = system: Trichophyton benhamiae; assay: Antifungal activity against Trichophyton asteroides was determined in vitro; procedure, shortened: as §1
[4] = system: Candida albicans; assay: as §2; remark: listed apart in the source
Procedure, shortened: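 MIC by broth microdilution in microtiter plates. Final inoculum 1 × 10^5 yeast cells per mL of Sabouraud's glucose broth. Fungistatic activity was assessed.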

Row | SMILES | MIC [1] [µg/mL] | MIC [2] [µg/mL] | MIC [3] [µg/mL] | MIC [4] [µg/mL]
1 | O=C(/C(=C/c1ccc(F)cc1)n1ccccc1=O)c1ccc(Cl)cc1 | > 100 | > 100 | 12.5 (≈ 35.3 µM) | –
2 | C=C(C(=O)c1ccc(Cl)cc1)n1ncc2ccccc2c1=O | 6.3 (≈ 20.3 µM) | 0.8 (≈ 2.57 µM) | 1.6 (≈ 5.15 µM) | –
3 | C=C(C(=O)c1ccc(Cl)cc1Cl)n1ccccc1=O | 25 (≈ 85 µM) | 0.8 (≈ 2.72 µM) | 0.8 (≈ 2.72 µM) | –
4 | C=C(C(=O)c1ccco1)n1cncn1 | 6.3 (≈ 33.3 µM) | 0.8 (≈ 4.23 µM) | 3.1 (≈ 16.4 µM) | –
5 | C=C(C(=O)c1ccccc1OC)n1ccccc1=O | > 100 | 3.1 (≈ 12.1 µM) | 1.6 (≈ 6.27 µM) | –
6 | C=C(CN(C)C)C(=O)c1ccc(Cl)cc1 | 12.5 (≈ 55.9 µM) | 12.5 (≈ 55.9 µM) | 6.3 (≈ 28.2 µM) | –
7 | C=C(C(=O)c1ccc(Cl)cc1)n1c(=O)ccc2ccccc21 | 1.6 (≈ 5.17 µM) | 3.1 (≈ 10 µM) | 0.2 (≈ 0.646 µM) | –
8 | C=C(Cn1cccn1)C(=O)c1ccc(-c2ccccc2)cc1 | 12.5 (≈ 43.4 µM) | 6.3 (≈ 21.8 µM) | 0.8 (≈ 2.77 µM) | –
9 | C=C(C(=O)c1ccc(Cl)cc1)n1cc(C)ccc1=O | 3.1 (≈ 11.3 µM) | 0.8 (≈ 2.92 µM) | 0.8 (≈ 2.92 µM) | –
10 | COCC(C(=O)c1ccc(OC)cc1)n1cncn1 (stereo unspecified) | 100 (≈ 383 µM) | 3.1 (≈ 11.9 µM) | 3.1 (≈ 11.9 µM) | –
11 | C=C(C(=O)c1ccc(Cl)cc1)N1C(=O)C=NC(=O)C1C (stereo unspecified) | 6.3 (≈ 21.7 µM) | 6.3 (≈ 21.7 µM) | 3.1 (≈ 10.7 µM) | –
12 | C=C(C(=O)c1ccc(F)cc1)c1ccc(Cl)cc1Cl | 12.5 (≈ 42.4 µM) | 3.1 (≈ 10.5 µM) | 0.4 (≈ 1.36 µM) | –
13 | C=C(Cn1ccccc1=O)C(=O)c1ccc(OC)cc1 | 100 (≈ 371 µM) | 25 (≈ 92.8 µM) | 6.3 (≈ 23.4 µM) | –
14 | C=C(C(=O)c1ccc(Cl)cc1)n1cncn1 | 6.3 (≈ 27 µM) | 0.2 (≈ 0.856 µM) | 1.6 (≈ 6.85 µM) | –
15 | C=C(C(=O)c1ccc(C#N)cc1)n1cncn1 | 25 (≈ 111 µM) | 1.6 (≈ 7.14 µM) | 6.3 (≈ 28.1 µM) | –
16 | C=C(C(=O)c1ccc(C(=O)OC)cc1)n1ccccc1=O | 50 (≈ 177 µM) | 3.1 (≈ 10.9 µM) | 3.1 (≈ 10.9 µM) | –
17 | C=C(C(C)=O)n1cncn1 | 25 (≈ 182 µM) | 12.5 (≈ 91.1 µM) | 3.1 (≈ 22.6 µM) | –
18 | C=C(C(=O)c1ccc(OC)cc1)n1cncn1 | 12.5 (≈ 54.5 µM) | 0.8 (≈ 3.49 µM) | 0.8 (≈ 3.49 µM) | –
19 | C=C(C(=O)c1cccs1)c1ccc(Cl)cc1 | 3.1 (≈ 12.5 µM) | 3.1 (≈ 12.5 µM) | 0.1 (≈ 0.402 µM) | –
20 | C=C(C(=O)c1cccs1)n1cncn1 | 6.3 (≈ 30.7 µM) | 0.4 (≈ 1.95 µM) | 1.6 (≈ 7.8 µM) | –
21 | CC(C(=O)c1ccc(Cl)cc1)n1ccccc1=O (stereo unspecified) | > 100 | > 100 | > 100 | –

Row | SMILES | MIC [1] [µg/mL] | MIC [2] [µg/mL] | MIC [3] [µg/mL] | MIC [4] [µg/mL]
22 | C=C(C(=O)c1ccc(Cl)cc1Cl)n1cccn1 | 25 (≈ 93.6 µM) | 0.8 (≈ 2.99 µM) | 1.6 (≈ 5.99 µM) | –
23 | C=C(C(=O)c1ccc(Cl)cc1)n1c(=O)n(C)c2ccccc21 | 1.6 (≈ 5.12 µM) | 1.6 (≈ 5.12 µM) | 0.4 (≈ 1.28 µM) | –
24 | C=C(C(=O)c1ccc(-c2ccccc2)cc1)n1cncn1 | 3.1 (≈ 11.3 µM) | 0.4 (≈ 1.45 µM) | 0.2 (≈ 0.726 µM) | –
25 | C=C(Cn1cncn1)C(=O)c1ccc(OC)cc1 | > 100 | 12.5 (≈ 51.4 µM) | 6.3 (≈ 25.9 µM) | –
26 | C=C(C(=O)C(C)(C)C)n1cncn1 | 6.3 (≈ 35.2 µM) | 0.4 (≈ 2.23 µM) | 6.3 (≈ 35.2 µM) | –
27 | O=C(c1ccc(Cl)cc1)C(CO)n1cnc2ccccc2c1=O (stereo unspecified) | 6.3 (≈ 19.2 µM) | 0.8 (≈ 2.43 µM) | 0.8 (≈ 2.43 µM) | –
28 | C=C(Cn1c(=O)ccc2ccccc21)C(=O)c1ccc(Cl)cc1 | 100 (≈ 309 µM) | 25 (≈ 77.2 µM) | 3.1 (≈ 9.57 µM) | –
29 | C=C(Cn1ccccc1=O)C(=O)c1ccc(Cl)cc1 | 25 (≈ 91.3 µM) | 1.6 (≈ 5.85 µM) | 0.8 (≈ 2.92 µM) | –
30 | C=C(C(=O)N1CCOCC1)c1ccc(Cl)cc1Cl | > 100 | > 100 | > 100 | –
31 | C=C(C(=O)c1ccc(OC)cc1)n1cnc2ccccc2c1=O | 6.3 (≈ 20.6 µM) | 1.6 (≈ 5.22 µM) | 0.4 (≈ 1.31 µM) | –
32 | C=C(C(=O)c1cccs1)c1ccccc1 | 1.6 (≈ 7.47 µM) | 1.6 (≈ 7.47 µM) | 0.2 (≈ 0.933 µM) | –
33 | CC/C=C(\C(=O)c1ccc(Cl)cc1)n1ccccc1=O | > 100 | > 100 | 25 (≈ 86.9 µM) | –
34 | C=C(C(=O)c1ccc(Cl)cc1)n1cnccc1=O | 3.1 (≈ 11.9 µM) | 0.4 (≈ 1.53 µM) | 1.6 (≈ 6.14 µM) | –
35 | C=C(C(=O)c1ccc(Cl)cc1)n1cc(C(=O)OC)ccc1=O | 3.1 (≈ 9.76 µM) | 0.8 (≈ 2.52 µM) | 0.8 (≈ 2.52 µM) | –
36 | C=C(C(=O)c1ccc(Cl)cc1Cl)c1ccc(Cl)cc1Cl | > 100 | 6.3 (≈ 18.2 µM) | 0.4 (≈ 1.16 µM) | –
37 | C=C(Cc1ccccc1)C(=O)c1cccs1 | 100 (≈ 438 µM) | > 100 | 6.3 (≈ 27.6 µM) | –
38 | C=C(Cn1cncn1)C(=O)c1ccc(-c2ccccc2)cc1 | 12.5 (≈ 43.2 µM) | 1.6 (≈ 5.53 µM) | 0.4 (≈ 1.38 µM) | –
39 | C=C(C(=O)c1ccc(Cl)cc1)n1ccccc1=O | 2.5 (≈ 9.63 µM) | 1.6 (≈ 6.16 µM) | 0.8 (≈ 3.08 µM) | –
40 | C=C(Cn1cncn1)C(=O)c1ccc(Cl)cc1 | 12.5 (≈ 50.5 µM) | 0.4 (≈ 1.61 µM) | 1.6 (≈ 6.46 µM) | –
41 | C=C(C(=O)c1ccccc1)n1ccccc1=O | 50 (≈ 222 µM) | 6.3 (≈ 28 µM) | 1.6 (≈ 7.1 µM) | –
42 | C=C(Cn1ccccc1=O)C(=O)c1ccc(-c2ccccc2)cc1 | 50 (≈ 159 µM) | 6.3 (≈ 20 µM) | 0.8 (≈ 2.54 µM) | –

Row | SMILES | MIC [1] [µg/mL] | MIC [2] [µg/mL] | MIC [3] [µg/mL] | MIC [4] [µg/mL]
43 | C=C(C(=O)c1ccc(-c2ccccc2)cc1)n1ccccc1=O | 12.5 (≈ 41.5 µM) | 0.8 (≈ 2.65 µM) | 0.4 (≈ 1.33 µM) | –
44 | C=C(C(=O)c1ccc(Cl)cc1)n1cc(Cl)ccc1=O | 3.1 (≈ 10.5 µM) | 0.8 (≈ 2.72 µM) | 0.8 (≈ 2.72 µM) | –
45 | C=C(C(=O)C(C)(C)C)n1ccccc1=O | > 100 | 50 (≈ 244 µM) | 6.3 (≈ 30.7 µM) | –
46 | C=C(Cn1ccccc1=O)C(=O)c1ccsc1 | 50 (≈ 204 µM) | 50 (≈ 204 µM) | 6.3 (≈ 25.7 µM) | –
47 | C=C(C(=O)c1ccc(Cl)cc1)n1cnc2ccccc2c1=O | 0.4 (≈ 1.29 µM) | 0.1 (≈ 0.322 µM) | 0.1 (≈ 0.322 µM) | –
48 | C=C(C(=O)c1ccc(-c2ccccc2)cc1)n1cnc2ccccc2c1=O | > 100 | > 100 | 25 (≈ 70.9 µM) | –
49 | C=C(C(=O)c1ccc(C)cc1)n1cncn1 | 6.3 (≈ 29.5 µM) | 0.2 (≈ 0.938 µM) | 0.8 (≈ 3.75 µM) | –
50 | C=C(C)C(=O)c1ccco1 | 25 (≈ 184 µM) | 25 (≈ 184 µM) | 1.6 (≈ 11.8 µM) | –
51 | C=C(Cn1cnc2ccccc2c1=O)C(=O)c1ccc(Cl)cc1 | 6.3 (≈ 19.4 µM) | 3.1 (≈ 9.55 µM) | 3.1 (≈ 9.55 µM) | –
52 | C=C(C(=O)Nc1ccc(Cl)cc1)c1ccc(Cl)cc1Cl | > 100 | > 100 | > 100 | –
53 | COc1ccc(C(=O)C(CO)n2cncn2)cc1 (stereo unspecified) | 100 (≈ 404 µM) | 3.1 (≈ 12.5 µM) | 3.1 (≈ 12.5 µM) | –
54 | C=C(C(=O)c1ccc(F)cc1)n1cncn1 | 6.3 (≈ 29 µM) | 0.4 (≈ 1.84 µM) | 0.8 (≈ 3.68 µM) | –
55 | C=C(C(=O)c1ccc(Cl)cc1)N1CC(=O)N=CC1=O | > 100 | 12.5 (≈ 45.2 µM) | 12.5 (≈ 45.2 µM) | –
56 | C=C(C(=O)c1ccccc1)n1cc(Cl)ccc1=O | 25 (≈ 96.3 µM) | 6.3 (≈ 24.3 µM) | 3.1 (≈ 11.9 µM) | –
57 | C=C(C(=O)c1ccc(Cl)cc1)n1c(O)nc2ccccc21 | 12.5 (≈ 41.8 µM) | 6.3 (≈ 21.1 µM) | 3.1 (≈ 10.4 µM) | –
58 | C=C(Cn1cncn1)C(=O)c1ccsc1 | 100 (≈ 456 µM) | 12.5 (≈ 57 µM) | 6.3 (≈ 28.7 µM) | –
59 | Clc1ccccc1C(c1ccccc1)(c1ccccc1)n1ccnc1 [CLOTRIMAZOLE] | 1.6 (≈ 4.64 µM) | 1.6 (≈ 4.64 µM) | 0.1 (≈ 0.29 µM) | –
60 | C=C(c1ccccc1OCc1cccc(Cl)c1)n1ccnc1 [CROCONAZOLE] | 3.1 (≈ 9.97 µM) | – | 0.1 (≈ 0.322 µM) | 3.1 (≈ 9.97 µM)
61 | Clc1ccc(COC(Cn2ccnc2)c2ccc(Cl)cc2Cl)cc1 (stereo unspecified) [ECONAZOLE] | 3.1 (≈ 8.12 µM) | 3.1 (≈ 8.12 µM) | 0.1 (≈ 0.262 µM) | –
62 | Clc1ccc(COC(Cn2ccnc2)c2ccc(Cl)cc2Cl)c(Cl)c1 (stereo unspecified) [MICONAZOLE] | 6.3 (≈ 15.1 µM) | 3.1 (≈ 7.45 µM) | 0.1 (≈ 0.24 µM) | –
